Screening results (PubChem)
The list is not random: actives were taken first. Their share in the collection is about 2.2%.
Neddyl block – cullin neddylation inhibition. P61081+Q13564. TR-FRET cullin neddylation, biochemical. calls only at 25 µM. 0.58% of 360,000 active. AID 651699; in the data active means inhibition above about 36%
Target sequence (P61081 whole entry, looked up): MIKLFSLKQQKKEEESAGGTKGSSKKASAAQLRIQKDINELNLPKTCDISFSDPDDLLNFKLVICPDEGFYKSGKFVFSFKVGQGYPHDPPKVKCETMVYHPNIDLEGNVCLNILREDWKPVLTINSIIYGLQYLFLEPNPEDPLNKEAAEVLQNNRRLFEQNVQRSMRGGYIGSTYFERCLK
Target sequence (Q13564 whole entry, looked up): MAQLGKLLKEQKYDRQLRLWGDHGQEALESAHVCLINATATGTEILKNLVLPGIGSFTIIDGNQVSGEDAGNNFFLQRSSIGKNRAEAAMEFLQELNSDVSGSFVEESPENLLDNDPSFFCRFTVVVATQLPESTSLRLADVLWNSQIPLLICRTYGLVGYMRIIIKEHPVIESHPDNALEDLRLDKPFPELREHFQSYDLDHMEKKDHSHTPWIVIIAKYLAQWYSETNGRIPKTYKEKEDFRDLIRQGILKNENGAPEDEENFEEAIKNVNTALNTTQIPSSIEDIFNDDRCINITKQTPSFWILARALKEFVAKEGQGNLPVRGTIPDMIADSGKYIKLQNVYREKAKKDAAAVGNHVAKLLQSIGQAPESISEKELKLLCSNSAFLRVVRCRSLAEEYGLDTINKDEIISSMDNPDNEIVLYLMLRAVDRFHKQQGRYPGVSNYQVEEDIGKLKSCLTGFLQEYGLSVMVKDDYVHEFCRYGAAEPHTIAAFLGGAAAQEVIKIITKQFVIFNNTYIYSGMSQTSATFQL
SKN-1 inh – C. elegans SKN-1 inhibition. C. elegans VP596 Pgst-4::GFP/RFP ratio, acrylamide-induced, 24 h. inhibition, % at 21.8 µM. 0.49% of 360,000 active;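 active means interference check ratio from 0.5 to 1.5 plus GFP to RFP signal ratio inhibition reaching or exceeding a fixed threshold, cut at about 30% in these data, passing the limit was not always enough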
proKLK7 act – activates the human kallikrein-7 zymogen; P49862; purified proKLK7, EDANS-DABCYL substrate fluorescence; 100% is mature enzyme control, 0% vehicle; activation, % at 7 µM; 0.9% of 370,000 active;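 active means activation above the mean of all tested compounds plus 3 SD, computed per campaign excluding outliers beyond control limits, cut at about 13% in these data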
MT1-MMP act inh – blocks activation of human MT1-MMP | HT1080 RFP-PRO-GFP cells, GFP/RFP ratio fluorescence, overnight; percent of plate control window, DMSO zero | AID 651647 | GFP/RFP ratio change, % at 20 µM | 0.061% of 360,000 active | P50281;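 active means GFP/RFP ratio change of at least 30% with cell ATP level not reduced by more than half and red fluorescence within 50% of control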
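Assay system – RFP-PRO-GFP reporter HT1080 cells · Compound dosing – single dose of 20 µM compound, 1% DMSO final · Incubation – overnight compound exposure at 37 °C · Measure – GFP/RFP fluorescence ratio · Benchmarks – DMSO wells and RFP-L50D-GFP cells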
Tn6 DDE FP – disrupts Tn6 cyclic peptide binding to fibrin D-Dimer-E complex | inhibition, % at 8.3 µM | AID 720509 | P02675 | 0.21% of 370,000 active | Fibrin DD(E) TRITC-Tn6 fluorescence polarization displacement;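 active means inhibition above a per-campaign cutoff: mean of compounds within control limits plus 3 SD, cut at about 15% in these data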;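 further: 0% = median of all compound wells on the plate and 100% = blocking peptide control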
Tn7 DDE FP – disrupts Tn7 cyclic peptide binding to fibrin D-Dimer-E complex; P02675; FP displacement of FITC-Tn7 peptide from fibrin DD(E); 0% = median of compound wells per plate; inhibition, % at 8.3 µM; 0.13% of 370,000 active; AID 720508;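 active means inhibition above the mean of compounds falling within the control limits plus 3 SD of them, cut at about 14% in these data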;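 further: 0% = plate median of compound wells and 100% = 10 µM Aha-Tn7 peptide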
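assay system = human clot-derived fibrin DD(E) complex | quantity = Fibrin-DD(E) at 2 µM final | timing = 10 min preincubation, 3 h with tracer, room temperature | signal = fluorescence polarization | measure = percent inhibition | benchmarks = high control wells with 10 µM unlabelled Aha-Tn7 peptide (full inhibition) | replicates = singlicate testing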
KLK7 act conf – proKLK7 activation, confirmation. activation, % at 7 µM. purified proKLK7, EDANS-DABCYL substrate fluorescence; scaled: vehicle 0, mature enzyme 100. 68% of 3,200 active. shares compounds with proKLK7 act;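 active means activation, as change over the incubation, above the mean of all tested compounds plus 3 SD, cut at about 13% in these data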
EDANS-DABCYL int – counter-screen for kallikrein-7 activators: EDANS-DABCYL optical interference; shares compounds with proKLK7 act; EDANS-DABCYL substrate fluorescence interference, no enzyme, 4 h; solvent 0%, active enzyme control 100%; activation, % at 7 µM; 80% of 3,200 active; AID 686952;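 active means activation above the all-compound mean plus 3 SD, ignoring values outside control-based bounds, cut at about 4.8% in these data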;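 further: value is the 4 h activation minus the activation read at time zero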
Active calls of the source: *; i = inactive; x = no result shown.

SMILES | Neddyl block | SKN-1 inh | proKLK7 act | MT1-MMP act inh | Tn6 DDE FP | Tn7 DDE FP | KLK7 act conf | EDANS-DABCYL int
Cc1cc(=O)oc2c3c(cc(OCC(=O)NCCN4CCOCC4)c12)OC(C)(C)CC3 | x | 8 | 34* | -2 | 9 | 4 | 57* | 70*
O=C(CCN1CCCCO1)NC1CCCc2c1cnn2-c1ccc(F)cc1F (stereo not drawn) | i | 8 | 0 | 3 | 8 | 11 | x | x
C#CCn1c(=NC(=O)c2sc3ccccc3c2Cl)sc2cc(S(N)(=O)=O)ccc21 | i | 6 | 30* | 1 | 0 | 4 | -1 | 2
CCOc1cc(C(=O)NCCOC)cc(OCC)c1OCC | i | 8 | 1 | -2 | -2 | -3 | x | x
COc1ccc(S(=O)(=O)Cc2ccc(C(=O)NCc3ccc(C)cc3)o2)cc1 | i | -1 | 0 | 1 | 2 | 9 | x | x
Cc1nc2scc(C)n2c(=O)c1S(=O)(=O)NCCc1ccc(Cl)cc1 | i | -8 | 0 | 0 | -7 | 6 | x | x
Nc1ccc(-c2nc3c(ccc4ccccc43)[nH]2)cc1 | x | 11 | 54* | 12 | -8 | -5 | 74* | 74*
CCC(C(=O)NC1CC1)n1nc(C)c2c(C)n(-c3ccccc3)nc2c1=O (stereo not drawn) | i | 3 | -1 | -2 | -2 | -4 | x | x
Cc1cc(=O)oc2c3c(cc(OCC(=O)NCc4ccco4)c12)OC(C)(C)CC3 | x | 4 | 12 | 3 | -4 | -13 | x | x
Nc1ccc(-c2nc3cc(N)ccc3s2)cc1 | x | -5 | 52* | 3 | -6 | -3 | 16* | 67*
CC(=O)Nc1oc(-c2cccc3ccccc23)nc1C#N | x | 9 | 78* | 4 | 3 | 5 | 72* | 72*
Cc1c(CC(=O)N2CCN(C(=O)C3COc4ccccc4O3)CC2)c(=O)oc2cc(O)ccc12 (stereo not drawn) | i | -10 | 58* | 1 | -8 | 0 | 74* | 75*
CCN1CCN(c2nc(Nc3ccc(NC(C)=O)cc3)nc(Nc3ccc(NC(C)=O)cc3)n2)CC1 | i | 0 | 0 | 5 | 3 | -1 | x | x
CCc1cccc(NC(=S)Nc2ccc(CN3CCOCC3)cc2)c1 | i | -2 | 0 | 3 | -3 | -8 | x | x
COc1cc2c(cc1NC(=O)COC(=O)/C=C/c1ccc([N+](=O)[O-])cc1)oc1ccccc12 | i | -4 | 0 | -7 | -2 | -2 | x | x
CC[C@@H]1C(c2cccc(C)c2)=NN(c2ccccc2)[C@H]1C(=O)N1CCOC1=O | i | 19 | 41* | -1 | 1 | -5 | 56* | 52*
Cc1ccc2nc(NC(=O)c3cccs3)sc2c1 | x | 7 | 27* | -6 | -7 | 3 | 4 | 12*
N#CCSc1nc(-c2ccccc2)cs1 | i | -8 | 0 | -2 | 5 | 12 | x | x
CCc1cc2c(=O)nc3n(c2s1)Cc1ccccc1/C3=C(/O)c1ccccc1Cl | x | 22 | 13* | -15 | -3 | 1 | 16* | 23*
c1ccc(-c2nc3nc4ccccc4nc3n2CC2CCCO2)cc1 (stereo not drawn) | x | -1 | 18* | -5 | 0 | 13 | 5 | 7.8*
Cn1c(=O)c2c(nc(N/N=C/c3ccc(OC(=O)c4ccco4)cc3)n2Cc2ccc(F)cc2)n(C)c1=O | x | 5 | 0 | 11 | 4 | -7 | x | x
CCc1cc2c(=O)nc3n(c2s1)Cc1ccccc1/C3=C(/O)c1ccc(F)cc1 | i | 14 | 23* | -23 | 2 | 6 | 65* | 68*
N#CCCC1(CCC#N)c2ccccc2C(=O)c2ccccc21 | i | 10 | 1 | 3 | 2 | -5 | x | x
CC(C)OCCCn1c(=N)c(C(N)=S)cc2c(=O)n3ccccc3nc21 | x | -9 | 22* | -20 | -2 | 2 | 4 | 4.3*
COC(=O)c1c(C#N)c(N)nc2c1CCCC2 | x | -1 | 78* | -2 | -4 | 1 | 72* | 75*
SMILES | Neddyl block | SKN-1 inh | proKLK7 act | MT1-MMP act inh | Tn6 DDE FP | Tn7 DDE FP | KLK7 act conf | EDANS-DABCYL int
CC(C)CC1=NN2C(=N)/C(=C\c3coc4ccccc4c3=O)C(=O)N=C2S1 | i | 3 | 24* | -58 | -12 | -6 | 24* | 23*
COCCN1C(=O)c2ccccc2C(C(=O)NCCCN2CCCC2)C1c1c[nH]c2ccccc12 (stereo not drawn) | x | x | 1 | x | 6 | -5 | x | x
COc1ccc2[nH]c(C)c(CCN3C(=O)C4C5C=CC(C5)C4C3=O)c2c1 (stereo not drawn) | i | 14 | 1 | 1 | -3 | 4 | x | x
CCOC(=O)C1=C(COC(=O)c2cccc(NC(C)=O)c2)NC(=O)NC1C (stereo not drawn) | i | 10 | 1 | 4 | 12 | -11 | x | x
CC(=O)Oc1ccc2c(C)cc(=O)[nH]c2c1 | x | -2 | 179* | -6 | 2 | 6 | 343* | 302*
O=c1c(-c2ccc3c(c2)OCCO3)coc2c(CN3CCOCC3)c(O)ccc12 | x | 3 | 13* | -1 | 0 | 3 | 21* | 19*
Cc1c(C)c2cc(Cl)c(O)c(CN3CCCC(C)C3)c2oc1=O (stereo not drawn) | x | 2 | 42* | -1 | 9 | 1 | 69* | 73*
CNc1cncc(-c2cccc(OC)c2F)n1 | x | 13 | 37* | -3 | -1 | -1 | 35* | 53*
CCOc1ccc(C2C3=C(CCCC3=O)Nc3nc(C(F)(F)F)nn32)cc1OC (stereo not drawn) | i | -7 | 44* | 1 | -1 | 6 | 52* | 58*
Cc1cc(OCCCn2ccnc2)cc(C(C)C)c1 | i | -4 | 0 | -1 | -16 | 1 | x | x
O=[S@]1Oc2ccccc2-c2ccccc21 | i | -3 | 0 | 3 | 8 | -3 | x | x
Cc1cc(C)[n+](-c2ccc(F)cc2)c2[nH]c(=O)[nH]c(=O)c12 | x | -4 | 38* | -2 | 3 | -1 | 63* | 68*
N#Cc1c(-c2ccco2)cc(-c2ccccc2)[nH]c1=O | x | -6 | 9 | -5 | 5 | 5 | x | x
Cc1c(NC(=O)CSc2n[nH]c(-c3ccccc3)n2)c(=O)n(-c2ccccc2)n1C | i | 14 | 0 | 0 | 8 | -4 | x | x
O=C(O)c1ccc(Cl)c(NC(=O)C2CCN(S(=O)(=O)c3ccc4c(c3)OCCO4)CC2)c1 | i | 25 | 0 | -1 | 2 | 1 | x | x
COCCN(C(=O)COC(=O)c1oc2ccc(OC)cc2c1C)c1c(N)n(Cc2ccccc2)c(=O)[nH]c1=O | x | 2 | 0 | 1 | -3 | 2 | x | x
CN1C(=O)c2cccc3c(S(N)(=O)=O)ccc1c23 | x | 8 | 71* | -3 | 3 | 5 | 56* | 66*
Cc1ccc2nc(-c3cccc(S(=O)(=O)N4CCCC4)c3)cn2c1 | i | 14 | 0 | -1 | -9 | 4 | x | x
